Measured values reported in ChEMBL document CHEMBL2417509, “Synthesis and biological evaluation of prodigiosene conjugates of porphyrin, estrone and 4-hydroxytamoxifen” (2013).

Experiments:
Type in all cases: functional
[1] = tested on: MCF7; test: Cytotoxicity against human MCF7 cells after 2 days by sulforhodamine B assay; conditions: MCF7, 48 h
In short: (§1)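 NCI60 multi-dose screen, 59 human tumour lines available. Cells exposed to compound across a 5-log mol/L concentration range for 2 days, then fixed and stained with sulphorhodamine B, optical density read. Growth inhibition calculated against time-zero control and untreated cells. GI50 derived from the dose series, average of two replicates.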

[2] = tested on: SF-539; test: Cytotoxicity against human SF539 cells after 2 days by sulforhodamine B assay; conditions: SF-539, 48 h; in short: as §1
[3] = tested on: 786-0; test: Cytotoxicity against human 786-0 cells after 2 days by sulforhodamine B assay; conditions: 786-0, 48 h; in short: as §1
[4] = tested on: MOLT-4; test: Cytotoxicity against human MOLT4 cells after 2 days by sulforhodamine B assay; conditions: MOLT-4, 48 h; for CC50: read-out: LC50 (the source's name); in short: as §1
[5] = tested on: OVCAR-5; test: Cytotoxicity against human OVCAR5 cells after 2 days by sulforhodamine B assay; conditions: OVCAR-5, 48 h; in short: as §1
[6] = tested on: SK-MEL-28; test: Cytotoxicity against human SK-MEL-28 cells after 2 days by sulforhodamine B assay; conditions: SK-MEL-28, 48 h; in short: as §1
[7] = tested on: SK-OV-3; test: Cytotoxicity against human SKOV3 cells after 2 days by sulforhodamine B assay; conditions: SK-OV-3, 48 h; in short: as §1
[8] = tested on: COLO 205; test: Cytotoxicity against human COLO205 cells after 2 days by sulforhodamine B assay; conditions: COLO 205, 48 h; in short: as §1
[9] = tested on: HCT-116; test: Cytotoxicity against human HCT116 cells after 2 days by sulforhodamine B assay; conditions: HCT-116, 48 h; in short: as §1
[10] = tested on: MDA-MB-231; test: Cytotoxicity against human MDA-MB-231 cells after 2 days by sulforhodamine B assay; conditions: MDA-MB-231, 48 h; in short: as §1
[11] = tested on: NCI-H226; test: Cytotoxicity against human NCI-H226 cells after 2 days by sulforhodamine B assay; conditions: NCI-H226, 48 h; in short: as §1
[12] = tested on: SR; test: Cytotoxicity against human SR cells after 2 days by sulforhodamine B assay; conditions: 48 h
In short: (§2)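 NCI DTP NCI60 multi-dose screen (59 human tumour lines available). Cells exposed to compound over a 5-log mol/L concentration range for 2 days, then fixed and stained with sulphorhodamine B, with optical density read. Growth inhibition calculated relative to time-zero cells and untreated cells, giving GI50 (half-maximal growth inhibition concentration). Average of two replicates.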

[13] = tested on: NCI-H23; test: Cytotoxicity against human NCI-H23 cells after 2 days by sulforhodamine B assay; conditions: NCI-H23, 48 h; in short: as §1
[14] = tested on: CAKI-1; test: Cytotoxicity against human CAKI-1 cells after 2 days by sulforhodamine B assay; conditions: CAKI-1, 48 h; in short: as §1
[15] = tested on: HCC 2998; test: Cytotoxicity against human HCC2998 cells after 2 days by sulforhodamine B assay; conditions: HCC 2998, 48 h; in short: as §1
[16] = tested on: RXF 393; test: Cytotoxicity against human RXF393 cells after 2 days by sulforhodamine B assay; conditions: RXF 393, 48 h; in short: as §1
[17] = tested on: RPMI-8226; test: Cytotoxicity against human RPMI8226 cells after 2 days by sulforhodamine B assay; conditions: RPMI-8226, 48 h; in short: as §1
[18] = Cytotoxicity against human NCI-ADR-RES cells after 2 days by sulforhodamine B assay; conditions: 48 h; for CC50: read-out: LC50 (the source's name); in short: as §1
[19] = tested on: SF-268; test: Cytotoxicity against human SF268 cells after 2 days by sulforhodamine B assay; conditions: SF-268, 48 h; in short: as §1
[20] = Cytotoxicity against human Hs578T cells after 2 days by sulforhodamine B assay; conditions: Hs-578T, 48 h; for CC50: read-out: LC50 (the source's name); in short: as §1
[21] = tested on: A498; test: Cytotoxicity against human A498 cells after 2 days by sulforhodamine B assay; conditions: A498, 48 h; in short: as §1
[22] = tested on: SK-MEL-2; test: Cytotoxicity against human SK-MEL-2 cells after 2 days by sulforhodamine B assay; conditions: SK-MEL-2, 48 h; in short: as §1
[23] = tested on: OVCAR-3; test: Cytotoxicity against human OVCAR3 cells after 2 days by sulforhodamine B assay; conditions: OVCAR-3, 48 h; in short: as §1
[24] = tested on: OVCAR-8; test: Cytotoxicity against human OVCAR8 cells after 2 days by sulforhodamine B assay; conditions: OVCAR-8, 48 h; in short: as §1
[25] = tested on: UO-31; test: Cytotoxicity against human UO31 cells after 2 days by sulforhodamine B assay; conditions: UO-31, 48 h; in short: as §2
[26] = tested on: CCRF-CEM; test: Cytotoxicity against human CCRF-CEM cells after 2 days by sulforhodamine B assay; conditions: 48 h; for CC50: read-out: LC50 (the source's name); in short: as §1
[27] = tested on: SNB-19; test: Cytotoxicity against human SNB19 cells after 2 days by sulforhodamine B assay; conditions: SNB-19, 48 h; for CC50: read-out: LC50 (the source's name); in short: as §2
[28] = tested on: HT-29; test: Cytotoxicity against human HT-29 cells after 2 days by sulforhodamine B assay; conditions: HT-29, 48 h; in short: as §1
[29] = tested on: NCI-H460; test: Cytotoxicity against human NCI-H460 cells after 2 days by sulforhodamine B assay; conditions: NCI-H460, 48 h; in short: as §1

## CC/C(=C(/c1ccc(OCCN(C)C)cc1)c1ccc(OC(=O)CCC(=O)C2=C(C)/C(=C/c3[nH]c(-c4ccc[nH]4)cc3OC)N=C2C)cc1)c1ccccc1
[1]
  GI50: 0.03 µM
  LC50 (concentration giving 50% net cell kill): 39.9 µM
  TGI: 2.81 µM
[2]
  GI50: 2.62 µM
  LC50: 40.3 µM
  TGI: 9.55 µM
[3]
  GI50: 2.19 µM
  LC50 (concentration killing 50% of cells): > 100 µM
  TGI: 5.77 µM
[4]
  GI50: 0.98 µM
  TGI: 4.22 µM
  CC50: > 100 µM
[5]
  GI50: 6.99 µM
  LC50: 53.1 µM
  TGI: 22 µM
[6]
  GI50: 2.94 µM
  LC50: 46.3 µM
  TGI: 12.7 µM
[7]
  GI50: 7.17 µM
  LC50 (concentration killing 50% of starting cells): > 100 µM
  TGI: 30.1 µM
[8]
  GI50: 1.9 µM
  LC50 (concentration killing 50% of cells): > 100 µM
  TGI: 7.26 µM
[9]
  GI50: 0.82 µM
  LC50 (concentration killing 50% of cells vs time zero): > 100 µM
  TGI: 3.28 µM
[10]
  GI50: 0.45 µM
  LC50: 20.3 µM
  TGI: 2.43 µM
[11]
  GI50: 6.53 µM
  LC50: > 100 µM
  TGI: 25.2 µM
[12]
  GI50: 0.69 µM
  LC50 (concentration giving 50% net cell kill): > 100 µM
  TGI: 5.43 µM
[13]
  GI50: 4.03 µM
  LC50 (concentration killing 50% of cells): 70 µM
  TGI: 18.7 µM
[14]
  GI50: 2.69 µM
  LC50 (concentration killing 50% of the cells present at time zero): 58.3 µM
  TGI: 16.1 µM
[15]
  GI50: 3.83 µM
  LC50 (50% lethal concentration): 39.9 µM
  TGI: 14.3 µM
[16]
  GI50: 2.35 µM
  LC50 (concentration killing 50% of cells): 73.3 µM
  TGI: 13 µM
[17]
  GI50: 1.65 µM
  LC50 (concentration killing 50% of cells present at time zero): > 100 µM
  TGI: 5.64 µM
[18]
  GI50: 3.63 µM
  TGI: 16.1 µM
  CC50: 74.5 µM
[19]
  GI50: 2.63 µM
  LC50 (concentration killing 50% of cells): > 100 µM
  TGI: 18.3 µM
[20]
  GI50: 1.15 µM
  TGI: 4.68 µM
  CC50: 64.6 µM
[21]
  GI50: 2.96 µM
  LC50: 44.2 µM
  TGI: 16.8 µM
[22]
  GI50: 2.45 µM
  LC50: 25.3 µM
  TGI: 6.42 µM
[23]
  GI50: 2.11 µM
  LC50: 38.7 µM
  TGI: 10.6 µM
[24]
  GI50: 2.76 µM
  LC50: 68 µM
  TGI: 10.9 µM
[25]
  GI50: 1.7 µM
  LC50: 30.1 µM
  TGI: 5.1 µM
[26]
  GI50: 0.43 µM
  TGI: 7.21 µM
  CC50: > 100 µM
[27]
  GI50: 5.49 µM
  TGI: 21.9 µM
  CC50: 65.9 µM
[28]
  GI50: 0.44 µM
  LC50: 45.7 µM
  TGI: 11.1 µM
[29]
  GI50: 3.52 µM
  LC50: > 100 µM
  TGI: 14.4 µM

## CC/C(=C(/c1ccc(OCCN(C)C)cc1)c1ccc(OC(=O)CCCCCCCCC(=O)C2=C(C)/C(=C/c3[nH]c(-c4ccc[nH]4)cc3OC)N=C2C)cc1)c1ccccc1
[1]
  GI50: 0.16 µM
  LC50 (concentration giving 50% net cell kill): > 100 µM
  TGI: 11 µM
[2]
  GI50: 12 µM
  LC50: > 100 µM
  TGI: 50.1 µM
[3]
  GI50: 5.25 µM
  LC50 (concentration killing 50% of cells): > 100 µM
  TGI: > 100 µM
[4]
  GI50: 5.13 µM
  TGI: > 100 µM
  CC50: > 100 µM
[5]
  GI50: > 100 µM
  LC50: > 100 µM
  TGI: > 100 µM
[6]
  GI50: 43.6 µM
  LC50: > 100 µM
  TGI: > 100 µM
[7]
  GI50: > 100 µM
  LC50 (concentration killing 50% of starting cells): > 100 µM
  TGI: > 100 µM
[8]
  GI50: 8.13 µM
  LC50 (concentration killing 50% of cells): > 100 µM
  TGI: 77.6 µM
[9]
  GI50: 3.39 µM
  LC50 (concentration killing 50% of cells vs time zero): > 100 µM
  TGI: 21.9 µM
[10]
  GI50: 3.39 µM
  LC50: > 100 µM
  TGI: 18.2 µM
[11]
  GI50: > 100 µM
  LC50: > 100 µM
  TGI: > 100 µM
[12]
  GI50: 4.07 µM
  LC50 (concentration giving 50% net cell kill): > 100 µM
  TGI: > 100 µM
[13]
  GI50: 47.9 µM
  LC50 (concentration killing 50% of cells): > 100 µM
  TGI: > 100 µM
[14]
  GI50: 6.92 µM
  LC50 (concentration killing 50% of the cells present at time zero): > 100 µM
  TGI: > 100 µM
[15]
  GI50: > 100 µM
  LC50 (50% lethal concentration): > 100 µM
  TGI: > 100 µM
[16]
  GI50: 13.8 µM
  LC50 (concentration killing 50% of cells): > 100 µM
  TGI: > 100 µM
[17]
  GI50: 3.72 µM
  LC50 (concentration killing 50% of cells present at time zero): > 100 µM
  TGI: > 100 µM
[18]
  GI50: 31.6 µM
  TGI: > 100 µM
  CC50: > 100 µM
[19]
  GI50: 6.61 µM
  LC50 (concentration killing 50% of cells): > 100 µM
  TGI: > 100 µM
[20]
  GI50: 4.79 µM
  TGI: 85.1 µM
  CC50: > 100 µM
[21]
  GI50: 15.1 µM
  LC50: > 100 µM
  TGI: 72.4 µM
[22]
  GI50: 30.9 µM
  LC50: > 100 µM
  TGI: > 100 µM
[23]
  GI50: 11 µM
  LC50: > 100 µM
  TGI: > 100 µM
[24]
  GI50: 9.12 µM
  LC50: > 100 µM
  TGI: > 100 µM
[25]
  GI50: 4.47 µM
  LC50: > 100 µM
  TGI: > 100 µM
[26]
  GI50: 0.76 µM
  TGI: > 100 µM
  CC50: > 100 µM
[27]
  GI50: 6.31 µM
  TGI: > 100 µM
  CC50: > 100 µM
[28]
  GI50: 5.13 µM
  LC50: > 100 µM
  TGI: > 100 µM
[29]
  GI50: 4.27 µM
  LC50: > 100 µM
  TGI: > 100 µM
